# In the RNAGym collection of RNA variant scans (doi:10.1126/science.aae0568):
# Fewer inactive variants are shown than the library holds.
# B1: tRNA (parent)
# chain: GUUCCGUUGGCGUAAUGGUAACGCGUCUCCCUCCUAAGGAGAAGACUGCGGGUUCGAGUCCCGUACGGAACG
# Variants of: B1
# Experiment: yeast fitness relative to wild type (ratio to wild type); higher = fitter; tRNA-Arg(CCU), competitive growth, 37 C, YPD
# Outline: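 A pool of Saccharomyces cerevisiae strains, each with a tRNA-Arg(CCU) gene variant at the native genomic locus, was competed in YPD at 37°C for 24 hours across six parallel replicates. The variants had been chemically synthesised at a 3% per-site mutation rate over 69 sites, and gene amplicons before and after competition were read by 100-nucleotide paired-end sequencing. Darwinian fitness relative to wild type rested on changes in genotype frequencies. Genotypes required ≥ 100 starting reads, and estimates < 0.5 were set to 0.5.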
row,Variant,yeast fitness
1,GUUCCGUUGGCGUAAUGGUAACGGGUCUCCCUCCUAAGGAAAAGACUGCGAGUUCCAGUCCCGUACGGAACG [C24G G41A G51A G56C],0.556
2,GUUCCGUUGGCGUAAUGGUAACGGGUCUCCCUCCUAAGGAGAAGACUGCGGGUUCGAGUCGCGUACGAAACG [C24G C61G G68A],≤ 0.5
3,GUUCCGUUGGCGUAAUGGUAACGGGUCUCCCUCCUAAGGAGAAGACUCUGGGUUCGAGUCCCGUACGGAACG [C24G G48C C49U],≤ 0.5
4,GUUCCGUUGGCGUAAUGGUAACGGGUCUCCCUCCUAAGGAGAAGACUGUGAGUUCGAGUCACGUACGGUACG [C24G C49U G51A C61A A69U],≤ 0.5
5,GUUCCGUUGGCGUAAUGGUAACGGGUCUCCCUCCUAAGGAGAAGACUGCGGGUUCGAGUUCCGUACGAAACG [C24G C60U G68A],0.789
6,GUUCCGUUGGCGUAAUGGUAACGGGUCUCCCUCCUAAGGAGAAGACUGCGGGUUCGAGUACCGUACAGAACG [C24G C60A G67A],0.693
7,GUUCCGUUGGCGUAAUGGUAACGGGUCUCCCUCCUAAGGAGAAGACUGCGGGUUUGAGUCCCGUACGCAACG [C24G C55U G68C],≤ 0.5
8,GUUCCGUUGGCGUAAUGGUAACGGGUCUCCCUCCUAAGGAGAAGACUGCGGGUUCGAGUUCCGUACGGAACG [C24G C60U],0.61
9,GUUCCGUUGGCGUAAUGGUAACGGGUCUCCCUCCUAAGGAGAAGACUGCGGGUUCGAAUCCCGUACGGAACG [C24G G58A],0.675
10,GUUCCGUUGGCGUAAUGGUAACGGGUCUCCCUCCUAAGGAGAAGACUGCGGGUUCGACUCCCGUACGGAACG [C24G G58C],0.573
11,GUUCCGUUGGCGUAAUGGUAACGGGUCUCCCUCCUAAGGAGAAGACUGCGGGUUCCAGAGCGGUACGGACCG [C24G G56C U59A C60G C62G A70C],0.617
12,GUUCCGUUGGCGUAAUGGUAACGGGUCUCCCUCCUAAGCAGAAGACUGCGGGUUCGAGUCCCGUACGGAACG [C24G G39C],0.608
13,GUUCCGUUGGCGUAAUGGUAACGGCUCUCCCUCCUAAGGAGAAGGCUGCGGGUUCGAGUCCCGUACGGAACG [C24G G25C A45G],0.512
14,GUUCCGUUGGCGUAAUGGUAACGGGUCUCCCUCCUAAGGAGAAGACUGCCGGUUCGAGUCCCGUACGCAACG [C24G G50C G68C],0.629
15,GUUCCGUUGGCGUAAUGGUAACGGGUCUCCCUCCUAAGGAGAAGACUGCGGGUUCGAGUCGUGUAUGGAACG [C24G C61G C62U C66U],≤ 0.5
16,GUUCCGUUGGCGUAAUGGUAACGGGUCUCCCUCCUAAAGAGAAGACUGCGGGAUCGAGUCCCGUACGGAACG [C24G G38A U53A],≤ 0.5
17,GUUCCGUUGGCGUAAUGGUAACGGGUCUCCCUCCUAAGGAGAAGACUGCGGGUUCGAGUCCCGUACUGAACG [C24G G67U],≤ 0.5
18,GUUCCGUUGGCGUAAUGGUAACGGGUCUCCCUCCUAAGGAGAAGACUGCGGGUUCGAGUCCCGUACCGAACG [C24G G67C],0.622
19,GUUCCGUUGGCGUAAUGGUAACGGGUCUCCCUCCUAAGGAGAAGACUGCGGGUUCGAGUCCCGUACAGAACG [C24G G67A],0.594

row,Variant,yeast fitness
1,GUUCCGUUGGCGUAAUGGUAACGGGUCUCCCUCCUAAGGAGAAGACUGCGGGUUCGAGUGCCGUACGGAGCG [C24G C60G A70G],≤ 0.5
2,GUUCCGUUGGCGUAAUGGUAACGGGUCUCCCUCCUAAAGAGAAGACUGCGGGUUCGAGUCCCGAACGGAACG [C24G G38A U64A],≤ 0.5
3,GUUCCGUUGGCGUAAUGGUAACGGGACUGCCACCUAAGGAGAAGACUGCGGGUUCGAGUCCCGUACGGAACG [C24G U26A C29G U32A],0.516
4,GUUCCGUUGGCGUAAUGGUAACGGGUCUCCCUCCUAAGGAGAAGACUGCGGGUUAGAGUCCCGUACGGACCG [C24G C55A A70C],≤ 0.5
5,GUUCCGUUGGCGUAAUGGUAACGGGUCUCCCUCCUAAGGAGAAGACUGCGGGUUCGAGUUCCGUACGGCACG [C24G C60U A69C],≤ 0.5
6,GUUCCGUUGGCGUAAUGGUAACGGGUCUCCCUCCUAAGGAGAAGACUGCUGGUUCGAGUCCCGUACGGAACG [C24G G50U],0.544
7,GUUCCGUUGGCGUAAUGGUAACGGAUCUCCCUCAUAAGGAGAAGAGUGCGGGUUCGAGUCCCGUACGGAACG [C24G G25A C34A C46G],≤ 0.5
8,GUUCCGUUGGCGUAAUGGUAACGGGUCUCCCUCCUAAGGACAAGACUGCGGGUUCGAGUCCCGUACGGAACG [C24G G41C],0.582
9,GUUCCGUUGGCGUAAUGGUAACGGGUCUCCCUCCUAAGGAGAAGACUACGGGUUCGGGUCCCGUACGGAACG [C24G G48A A57G],≤ 0.5
10,GUUCCGUUGGCGUAAUGGUAACGGGUCUCCCUCCUAAGGAGAAGACUGCGGGUUCGAGUACCGAACGGAACG [C24G C60A U64A],0.607
11,GUUCCGUUGGCGUAAUGGUAACGGGUCUCCCUCCUAAGGAGAAGACUGCGGGUUUGAGUCACGUACGGAACG [C24G C55U C61A],0.515
12,GUUCCGUUGGCGUAAUGGUAACGGGUCUCCCUCCUAAGGAGAAGACUACGGCUUCGCGUUCCGUACGGAACG [C24G G48A G52C A57C C60U],≤ 0.5
13,GUUCCGUUGGCGUAAUGGUAACGGGUCUCCCUCCUAAGGAGAAGACUGCGGGUUCGAGUCUCGUACGGAACG [C24G C61U],0.59
14,GUUCCGUUGGCGUAAUGGUAACGGGUCUCCCUCCUAAGGAGAAGACUGCGGGUUUGAGUCCCGUGCGGAACG [C24G C55U A65G],0.546
15,GUUCCGUUGGCGUAAUGGUAACGGCUCUCGCCCCUAAGGAGAAGACUGCGGGUUCGGGUCCCGUACGGAACG [C24G G25C C30G U32C A57G],≤ 0.5
16,GUUCCGUUGGCGUAAUGGUAACGGAUCUCCCUCCUCAGGAGAAGACUGCGGGUUCGAGUCCCGUACUGAACG [C24G G25A A36C G67U],≤ 0.5
17,GUUCCGUUGGCGUAAUGGUAACGGGUCUCCCUCCUAAGGAGAAAACUGCGGGUUUGAGUCCCGUACGGAACG [C24G G44A C55U],≤ 0.5
18,GUUCCGUUGGCGUAAUGGUAACGGGACUCCCUCCUAGGGAGAAGACUACGGGUUCGAGUCCCGUACGGAACG [C24G U26A A37G G48A],≤ 0.5
